One assay has as its system Mus musculus. Briefly: Antipsychotic activity in methamphetamine-induced hyperactivity in ICR mouse assessed as minimum effective dose administered orally. The assay is classed as functional. The following applies: route po, read-out: MED.
A further assay has as its system Rattus norvegicus. Briefly: Effect on prolactin level in Wistar rat at 1 mg/kg, po […] by immunoassay. It counts as functional, organism-based. The essentials: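 Male Wistar rats (7 weeks) dosed orally (haloperidol 1 mg/kg among arms) or vehicle. Trunk blood taken into EDTA 1 h later and centrifuged 1600 g, 20 min, 4 °C. Plasma prolactin measured by rat prolactin enzyme immunoassay; n = 4.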

Activity calls are given as the source filed them. No cut-off for these calls is given here.

Take `Cc1cc2c(s1)Nc1ccccc1N=C2N1CCN(C)CC1` [OLANZAPINE]: in the assay with Mus musculus, the minimal effective dose is 1 mg/kg.

Consider `O=C(CCCN1CCC(O)(c2ccc(Cl)cc2)CC1)c1ccc(F)cc1`, for which the outcome in the assay with Rattus norvegicus was Active.

For the origin of these results see ChEMBL document CHEMBL5678817, “FTBMT, a Novel and Selective GPR52 Agonist, Demonstrates Antipsychotic-Like and Procognitive Effects in Rodents, Revealing a Potential Therapeutic Agent for Schizophrenia” (J Pharmacol Exp Ther, 2017).
